Test results: ChEMBL document CHEMBL1275484, “Rifampin and rifaximin resistance in clinical isolates of Clostridium difficile” (Antimicrob Agents Chemother, 2008)
≈ marks a conversion by molar mass, not a printed value.

What was measured:
Type in all cases: functional
Clostridioides difficile [1] = test: Antimicrobial activity against Clostridium difficile isolate 49 by Etest
In short: (§1)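 Rifampin Etest strips were run on brucella blood agar following the manufacturer's instructions to give an MIC. Clinical isolates were typed by HindIII REA.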

Clostridioides difficile [2] = test: Antimicrobial activity against rifaximin-resistant Clostridium difficile isolate 67 expressing RpoB H502N and R505K mutants by Etest
In short: (§2)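 Rifampin Etest on clinical C. difficile isolates typed by HindIII REA, run per the strip manufacturer's instructions on brucella blood agar, with the MIC read from the strip.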

Clostridioides difficile [3] = test: Antimicrobial activity against Clostridium difficile isolate 58 by agar dilution method
In short: (§3)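 CLSI reference agar dilution method for anaerobes, with endpoints read per guideline M11-A7. Rifaximin was dissolved in methanol, diluted in 0.1 M phosphate buffer (pH 7.4) with 0.45% SDS, and tested at 0.0009–256 μg/ml. Rifampin was dissolved in methanol, diluted in water, and tested at 0.00001–256 μg/ml. C. difficile ATCC […] served as control. Isolates were typed by HindIII REA.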

Clostridioides difficile [4] = test: Antimicrobial activity against Clostridium difficile isolate 28 by Etest
In short: (§4)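 Rifampin MIC by Etest strip on brucella blood agar, run per the strip maker's instructions. Isolates were HindIII REA-typed clinical C. difficile.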

Clostridioides difficile [5] = test: Antimicrobial activity against rifaximin-resistant Clostridium difficile isolate 65 expressing RpoB H502N and R505K mutants by Etest; in short: as §2
Clostridioides difficile [6] = test: Antimicrobial activity against rifaximin-resistant Clostridium difficile isolate 22 expressing RpoB H502N and R505K mutants by Etest; in short: as §2
Clostridioides difficile [7] = test: Antimicrobial activity against Clostridium difficile isolate 28 by agar dilution method
In short: (§5)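 MIC by CLSI reference agar dilution for anaerobes, with endpoints read per M11-A7 and C. difficile […] as control. Rifaximin was dissolved in methanol, diluted in 0.1 M phosphate buffer pH 7.4 plus 0.45% SDS, and tested at 0.0009–256 μg/ml. Rifampin was dissolved in methanol, diluted in water, and tested at 0.00001–256 μg/ml.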

Clostridioides difficile [8] = test: Antimicrobial activity against Clostridium difficile isolate 14 by Etest; in short: as §4
Clostridioides difficile [9] = test: Antimicrobial activity against rifaximin-resistant Clostridium difficile isolate 50 expressing RpoB R505K mutant by agar dilution method
In short: as §5, with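 “MICs were found” for “MIC”, “by the” for “by”, “dilution method” for “dilution”, “with” for “plus”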

Clostridioides difficile [10] = test: Antimicrobial activity against Clostridium difficile isolate 29 by agar dilution method; in short: as §5
Clostridioides difficile [11] = test: Antimicrobial activity against Clostridium difficile isolate 12 expressing RpoB H502N and R505K mutants by Etest; in short: as §2
Clostridioides difficile [12] = test: Antimicrobial activity against Clostridium difficile isolate 47 by agar dilution method; in short: as §3
Clostridioides difficile [13] = test: Antimicrobial activity against Clostridium difficile isolate 9 by agar dilution method
In short: (§6)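 CLSI reference agar dilution for anaerobes, with endpoints read per guideline M11-A7. Rifaximin was dissolved in methanol, diluted in 0.1 M phosphate buffer pH 7.4 with 0.45% SDS, and tested at 0.0009–256 μg/ml. Rifampin was dissolved in methanol, diluted in water, and tested at 0.00001–256 μg/ml. Control strain: C. difficile ATCC […]. Isolates were typed by HindIII REA.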

Clostridioides difficile [14] = test: Antimicrobial activity against Clostridium difficile isolate 62 by Etest; in short: as §1
Clostridioides difficile [15] = test: Antimicrobial activity against Clostridium difficile isolate 44 by Etest; in short: as §1
Clostridioides difficile [16] = test: Antimicrobial activity against Clostridium difficile isolate 54 by agar dilution method; in short: as §3
Clostridioides difficile [17] = test: Antimicrobial activity against Clostridium difficile isolate 5 by Etest; in short: as §1
Clostridioides difficile [18] = test: Antimicrobial activity against Clostridium difficile isolate 41 by Etest; in short: as §1
Clostridioides difficile [19] = test: Antimicrobial activity against Clostridium difficile isolate 39 by Etest; in short: as §1
Clostridioides difficile [20] = test: Antimicrobial activity against Clostridium difficile isolate 57 by agar dilution method; in short: as §3
Clostridioides difficile [21] = test: Antimicrobial activity against Clostridium difficile isolate 38 by Etest; in short: as §4
Clostridioides difficile [22] = test: Antimicrobial activity against Clostridium difficile isolate 45 by Etest; in short: as §1
Clostridioides difficile [23] = test: Antimicrobial activity against Clostridium difficile isolate 52 by agar dilution method; in short: as §3
Clostridioides difficile [24] = test: Antimicrobial activity against Clostridium difficile isolate 40 by agar dilution method; in short: as §3
Clostridioides difficile [25] = test: Antimicrobial activity against Clostridium difficile isolate 41 by agar dilution method; in short: as §3
Clostridioides difficile [26] = test: Antimicrobial activity against Clostridium difficile isolate 48 by Etest; in short: as §1
Clostridioides difficile [27] = test: Antimicrobial activity against Clostridium difficile isolate 76 by Etest
In short: (§7)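 Rifampin MIC by Etest on brucella blood agar, run per the strip manufacturer's instructions, against clinical isolates typed by HindIII REA.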

Clostridioides difficile [28] = test: Antimicrobial activity against Clostridium difficile isolate 70 by agar dilution method; in short: as §6
Clostridioides difficile [29] = test: Antimicrobial activity against Clostridium difficile isolate 71 by Etest; in short: as §7
Clostridioides difficile [30] = test: Antimicrobial activity against Clostridium difficile isolate 37 by Etest; in short: as §4
Clostridioides difficile [31] = test: Antimicrobial activity against rifaximin-resistant Clostridium difficile isolate 18 expressing RpoB R505K mutant by agar dilution method
In short: as §5, with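 “MICs were found” for “MIC”, “by the” for “by”, “dilution method” for “dilution”, “with” for “plus”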

Clostridioides difficile [32] = test: Antimicrobial activity against Clostridium difficile isolate 35 by Etest; in short: as §4
Clostridioides difficile [33] = test: Antimicrobial activity against Clostridium difficile isolate 53 by agar dilution method; in short: as §3
Clostridioides difficile [34] = test: Antimicrobial activity against Clostridium difficile isolate 73 by Etest; in short: as §7
Clostridioides difficile [35] = test: Antimicrobial activity against Clostridium difficile isolate 32 by agar dilution method; in short: as §5
Clostridioides difficile [36] = test: Antimicrobial activity against rifaximin-resistant Clostridium difficile isolate 12 expressing RpoB H502N and R505K mutants by agar dilution method
In short: as §5, with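 “MICs were found” for “MIC”, “by the” for “by”, “dilution method” for “dilution”, “with” for “plus”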

Clostridioides difficile [37] = test: Antimicrobial activity against Clostridium difficile isolate 10 by Etest; in short: as §4
Clostridioides difficile [38] = test: Antimicrobial activity against Clostridium difficile isolate 9 by Etest; in short: as §7
Clostridioides difficile [39] = test: Antimicrobial activity against rifaximin-resistant Clostridium difficile isolate 68 expressing RpoB H502Y mutant by agar dilution method
In short: as §5, with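 “MICs were found” for “MIC”, “by the” for “by”, “dilution method” for “dilution”, “with” for “plus”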

Clostridioides difficile [40] = test: Antimicrobial activity against Clostridium difficile isolate 57 by Etest; in short: as §1
Clostridioides difficile [41] = test: Antimicrobial activity against Clostridium difficile isolate 25 by agar dilution method; in short: as §5
Clostridioides difficile [42] = test: Antimicrobial activity against Clostridium difficile isolate 60 by agar dilution method; in short: as §3
Clostridioides difficile [43] = test: Antimicrobial activity against Clostridium difficile isolate 73 by agar dilution method; in short: as §6
Clostridioides difficile [44] = test: Antimicrobial activity against Clostridium difficile isolate 44 by agar dilution method; in short: as §3
Clostridioides difficile [45] = test: Antimicrobial activity against Clostridium difficile isolate 20 by Etest; in short: as §4
Clostridioides difficile [46] = test: Antimicrobial activity against Clostridium difficile isolate 58 by Etest; in short: as §1
Clostridioides difficile [47] = test: Antimicrobial activity against Clostridium difficile isolate 72 by agar dilution method; in short: as §6
Clostridioides difficile [48] = test: Antimicrobial activity against rifaximin-resistant Clostridium difficile isolate 26 expressing RpoB R505K mutant by agar dilution method
In short: as §5, with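 “MICs were found” for “MIC”, “by the” for “by”, “dilution method” for “dilution”, “with” for “plus”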

Clostridioides difficile [49] = test: Antimicrobial activity against Clostridium difficile isolate 7 by Etest; in short: as §7

CO[C@H]1/C=C/O[C@@]2(C)Oc3c(C)c(O)c4c(O)c(c(/C=N/N5CCN(C)CC5)c(O)c4c3C2=O)NC(=O)/C(C)=C\C=C\[C@H](C)[C@H](O)[C@@H](C)[C@@H](O)[C@@H](C)[C@H](OC(C)=O)[C@@H]1C [RIFAMPIN]
MIC (Clostridioides difficile [1]): < 2 ng/mL
MIC (Clostridioides difficile [2]): > 32000 ng/mL
MIC (Clostridioides difficile [3]): 0.9 ng/mL (≈ 1.09 nM)
MIC (Clostridioides difficile [4]): < 2 ng/mL
MIC (Clostridioides difficile [5]): > 32000 ng/mL
MIC (Clostridioides difficile [6]): > 32000 ng/mL
MIC (Clostridioides difficile [7]): 0.9 ng/mL (≈ 1.09 nM)
MIC (Clostridioides difficile [8]): < 2 ng/mL
MIC (Clostridioides difficile [9]): 128000 ng/mL (≈ 156000 nM)
MIC (Clostridioides difficile [10]): 0.9 ng/mL (≈ 1.09 nM)
MIC (Clostridioides difficile [11]): > 32000 ng/mL
MIC (Clostridioides difficile [12]): 0.9 ng/mL (≈ 1.09 nM)
MIC (Clostridioides difficile [13]): 0.06 ng/mL (≈ 0.0729 nM)
MIC (Clostridioides difficile [14]): < 2 ng/mL
MIC (Clostridioides difficile [15]): < 2 ng/mL
MIC (Clostridioides difficile [16]): 0.9 ng/mL (≈ 1.09 nM)
MIC (Clostridioides difficile [17]): < 2 ng/mL
MIC (Clostridioides difficile [18]): < 2 ng/mL
MIC (Clostridioides difficile [19]): < 2 ng/mL
MIC (Clostridioides difficile [20]): 0.9 ng/mL (≈ 1.09 nM)
MIC (Clostridioides difficile [21]): < 2 ng/mL
MIC (Clostridioides difficile [22]): < 2 ng/mL
MIC (Clostridioides difficile [23]): 1.9 ng/mL (≈ 2.31 nM)
MIC (Clostridioides difficile [24]): 0.9 ng/mL (≈ 1.09 nM)
MIC (Clostridioides difficile [25]): 0.9 ng/mL (≈ 1.09 nM)
MIC (Clostridioides difficile [26]): < 2 ng/mL
MIC (Clostridioides difficile [27]): < 2 ng/mL
MIC (Clostridioides difficile [28]): 0.06 ng/mL (≈ 0.0729 nM)
MIC (Clostridioides difficile [29]): < 2 ng/mL
MIC (Clostridioides difficile [30]): < 2 ng/mL
MIC (Clostridioides difficile [31]): 128000 ng/mL (≈ 156000 nM)
MIC (Clostridioides difficile [32]): < 2 ng/mL
MIC (Clostridioides difficile [33]): 1.9 ng/mL (≈ 2.31 nM)
MIC (Clostridioides difficile [34]): < 2 ng/mL
MIC (Clostridioides difficile [35]): 0.9 ng/mL (≈ 1.09 nM)
MIC (Clostridioides difficile [36]): > 256000 ng/mL
MIC (Clostridioides difficile [37]): 16 ng/mL (≈ 19.4 nM)
MIC (Clostridioides difficile [38]): 3 ng/mL (≈ 3.65 nM)
MIC (Clostridioides difficile [39]): > 256000 ng/mL
MIC (Clostridioides difficile [40]): < 2 ng/mL
MIC (Clostridioides difficile [41]): 0.9 ng/mL (≈ 1.09 nM)
MIC (Clostridioides difficile [42]): 0.9 ng/mL (≈ 1.09 nM)
MIC (Clostridioides difficile [43]): 0.06 ng/mL (≈ 0.0729 nM)
MIC (Clostridioides difficile [44]): 0.9 ng/mL (≈ 1.09 nM)
MIC (Clostridioides difficile [45]): < 2 ng/mL
MIC (Clostridioides difficile [46]): < 2 ng/mL
MIC (Clostridioides difficile [47]): 0.06 ng/mL (≈ 0.0729 nM)
MIC (Clostridioides difficile [48]): 128000 ng/mL (≈ 156000 nM)
MIC (Clostridioides difficile [49]): < 2 ng/mL
